Data set [1] has as its target T1, Peroxisome proliferator-activated receptor alpha (Homo sapiens, UniProt Q07869).
T1 sequence (Q07869 whole entry): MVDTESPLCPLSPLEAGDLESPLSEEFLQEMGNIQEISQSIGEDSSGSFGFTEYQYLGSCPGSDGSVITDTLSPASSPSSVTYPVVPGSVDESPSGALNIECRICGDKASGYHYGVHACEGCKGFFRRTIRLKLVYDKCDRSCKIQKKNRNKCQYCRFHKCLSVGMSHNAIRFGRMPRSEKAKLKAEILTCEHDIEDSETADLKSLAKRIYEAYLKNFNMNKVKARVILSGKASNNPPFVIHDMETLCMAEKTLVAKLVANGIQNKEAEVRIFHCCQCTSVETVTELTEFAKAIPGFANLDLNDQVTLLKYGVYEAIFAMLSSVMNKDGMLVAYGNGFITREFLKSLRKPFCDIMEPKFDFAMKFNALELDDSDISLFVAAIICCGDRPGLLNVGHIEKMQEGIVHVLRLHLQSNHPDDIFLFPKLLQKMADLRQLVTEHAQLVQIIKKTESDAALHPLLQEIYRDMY
The experiment in a line: Effect on human PPARalpha transactivation in 293T cells. The format is functional, cell-based. An outline of the steps:
(§1)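 293T cells transfected for 6 h (Fugene6) with a GAL4 DNA-binding domain–PPAR ligand-binding domain fusion plasmid and pG5-Luc reporter (5 GAL4-binding sites, TATA box, firefly luciferase). Compounds were then added at 1× final concentration in 1% DMSO for 18-20 h at 37 °C. Cells were lysed with Britelite for luciferase read-out.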

Data set [2] concerns the target T2, Peroxisome proliferator-activated receptor gamma (Homo sapiens, UniProt P37231).
T2 sequence (P37231 whole entry): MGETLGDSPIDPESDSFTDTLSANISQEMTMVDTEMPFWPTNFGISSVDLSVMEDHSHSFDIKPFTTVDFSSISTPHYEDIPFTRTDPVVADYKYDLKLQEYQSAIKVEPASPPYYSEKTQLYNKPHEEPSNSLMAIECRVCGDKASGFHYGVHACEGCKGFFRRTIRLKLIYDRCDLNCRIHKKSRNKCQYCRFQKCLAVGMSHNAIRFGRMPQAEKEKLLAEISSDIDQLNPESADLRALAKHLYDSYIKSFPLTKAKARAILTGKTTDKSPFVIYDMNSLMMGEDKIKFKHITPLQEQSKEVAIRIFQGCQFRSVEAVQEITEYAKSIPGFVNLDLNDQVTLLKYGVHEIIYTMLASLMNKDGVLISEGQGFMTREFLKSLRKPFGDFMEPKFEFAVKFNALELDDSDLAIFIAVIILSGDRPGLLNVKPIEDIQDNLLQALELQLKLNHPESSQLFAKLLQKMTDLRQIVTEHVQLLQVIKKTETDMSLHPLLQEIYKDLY
In words: Effect on human PPARgamma transactivation in 293T cells. The format is functional, cell-based.

The target of data set [3] is T3, Peroxisome proliferator-activated receptor delta (Homo sapiens, UniProt Q03181).
T3 sequence (Q03181 whole entry): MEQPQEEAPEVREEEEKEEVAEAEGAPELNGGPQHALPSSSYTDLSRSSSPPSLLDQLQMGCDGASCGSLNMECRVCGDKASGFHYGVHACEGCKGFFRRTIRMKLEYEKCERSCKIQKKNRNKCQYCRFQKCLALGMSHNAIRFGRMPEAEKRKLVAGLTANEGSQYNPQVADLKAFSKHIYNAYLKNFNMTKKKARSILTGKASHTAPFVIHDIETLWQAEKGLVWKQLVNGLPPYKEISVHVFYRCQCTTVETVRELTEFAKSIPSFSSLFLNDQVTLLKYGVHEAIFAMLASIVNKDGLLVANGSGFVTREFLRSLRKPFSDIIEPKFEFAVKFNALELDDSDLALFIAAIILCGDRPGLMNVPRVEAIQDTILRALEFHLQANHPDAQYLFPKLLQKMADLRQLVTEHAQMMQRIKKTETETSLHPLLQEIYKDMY
The experiment in a line: Effect on human PPARdelta transactivation in 293T cells. The format is functional, cell-based.

Data set [4] concerns the target T4, Peroxisome proliferator-activated receptor gamma (Homo sapiens) (UniProt P37231).
T4 sequence (whole entry): T2 sequence (P37231 whole entry)
The experiment in a line: Effect on human PPARgamma transactivation in 293T cells relative to rosiglitazone. The format is functional, cell-based. The procedure, abridged: as §1

The species entered for a further data set is Mus musculus. The experiment in a line: Stability in mouse liver microsome. The format is ADME.
In data set [5] the test system is Liver microsomes. The experiment in a line: Stability in rat liver microsome. The format is ADME. Background: Liver microsomes are vesicles of endoplasmic reticulum, rich in cytochrome P450 enzymes.
Data set [6] concerns Liver microsomes. In words: Stability in human liver microsome. Format: ADME.
Data set [7] can be described thus: Bioavailability in mouse at 10 mg/kg, po. The format is ADME, organism-based. Particulars: in vivo. The procedure, abridged: (§2)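 Mice received a single oral dose of 10 mpk, given as a suspension in 0.5% CMC. Bioavailability, Cmax and half-life were obtained from this pharmacokinetic study.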
Data set [8] is described as follows: Cmax in mouse at 10 mg/kg, po. The format is ADME, organism-based. To be noted: in vivo. The arrangement: dose 10 mg/kg, route oral. The procedure, abridged: as §2
Data set [9] can be described thus: Half life in mouse at 10 mg/kg, po. Format: ADME, organism-based. Details: dose 10 mg/kg, route oral. Particulars: in vivo. The procedure, abridged:
as §2

In general, EC50 refers to the concentration at which the effect is half-maximal. A high value points to a need for much substance. What is called bioavailability is dose-corrected exposure relative to a reference, in per cent. A word on the Cmax: it is the maximum level reached in the sampled fluid or tissue. For orientation: half-life means the time in which the quantity being followed falls by half. A low value points to fast loss.

On to `Cc1cc(OCc2cc(-c3ccc(-c4ccccc4)cc3)cc(-c3ccc(C(F)(F)F)cc3)c2)ccc1OCC(=O)O`, for which the EC50 was greater than 10000 nM in data set [1], greater than 10000 nM in data set [2] and 60 nM in data set [3].
In the case of `Cc1cc(SCc2cc(-c3ccc(C(F)(F)F)cc3)cc(-c3ccc(C(F)(F)F)cc3)c2)ccc1OCC(=O)O`, the EC50 is greater than 10000 nM in data set [1], greater than 10000 nM in [2] and 30 nM in [3].
For `Cc1cc(OCc2ccc(-c3ccc(C(F)(F)F)cc3)c(-c3ccc(C(F)(F)F)cc3)n2)ccc1OCC(=O)O`, the EC50 in [1], in [2] and in [3] was greater than 10000 nM throughout.
As to `COc1ccc(-c2cc(COc3ccc(OCC(=O)O)c(C)c3)cc(-c3ccc(OC)cc3)c2)cc1`, the values for the EC50 in [1], in data set [2] and in [3] were greater than 10000 nM, greater than 10000 nM and 350 nM, respectively.
Regarding `Cc1cc(OCc2cc(-c3ccc(Cl)cc3)cc(-c3ccc(Cl)cc3)c2)ccc1OCC(=O)O`, the figures for the EC50 in [1], in data set [2] and in data set [3] were greater than 10000 nM, greater than 10000 nM and 110 nM, respectively.
For `CC(C)(Oc1ccc(OCc2cc(-c3ccc(C(F)(F)F)cc3)cc(-c3ccc(C(F)(F)F)cc3)c2)cc1)C(=O)O`, the EC50 in [1] is 730 nM; in data set [2], 370 nM; in data set [3], 50 nM.
The like results for `Cc1cc(OCc2cc(-c3ccc(OC(F)(F)F)cc3)cc(-c3ccc(C(F)(F)F)cc3)c2)ccc1OCC(=O)O` were, in that order, greater than 10000 nM, greater than 10000 nM and 60 nM.
With `Cc1cc(OCc2cc(-c3ccccc3)cc(-c3ccccc3)c2)ccc1OCC(=O)O`, the results for the EC50 in data set [1], in data set [2] and in [3] were greater than 10000 nM, 740 nM and 560 nM, respectively. The Efficacy in [4] was 30%.
With `Cc1cc(OCc2cc(-c3ccc(N(C)C)cc3)cc(-c3ccc(N(C)C)cc3)c2)ccc1OCC(=O)O`, the EC50 was greater than 10000 nM in data set [1], greater than 10000 nM in data set [2] and 490 nM in data set [3].
Regarding `COc1ccc(-c2cc(COc3ccc(OCC(=O)O)c(C)c3)cc(-c3ccc(C(F)(F)F)cc3)c2)cc1`, the EC50 was greater than 10000 nM in data set [1], greater than 10000 nM in data set [2] and 70 nM in data set [3].
Take `O=C(O)Cc1ccc(SCc2cc(-c3ccc(C(F)(F)F)cc3)cc(-c3ccc(C(F)(F)F)cc3)c2)c(Cl)c1`: the EC50 in [1] was greater than 10000 nM; in data set [2], greater than 10000 nM; in data set [3], 160 nM.
In the case of `Cc1cc(OCc2nc(-c3ccc(C(F)(F)F)cc3)cc(-c3ccc(C(F)(F)F)cc3)n2)ccc1OCC(=O)O`, the EC50 in data set [1] was greater than 10000 nM; in data set [2], greater than 10000 nM; in data set [3], 40 nM.
As to `O=C(O)COc1ccc(OCc2cc(-c3ccc(C(F)(F)F)cc3)cc(-c3ccc(C(F)(F)F)cc3)c2)cc1`, the results for the EC50 in data set [1], in data set [2] and in [3] were 1640 nM, greater than 10000 nM and 110 nM, respectively.
Take `Cc1ccc(-c2cc(COc3ccc(OCC(=O)O)c(C)c3)cc(-c3ccc(C(F)(F)F)cc3)c2)cc1`: the EC50 was greater than 10000 nM in data set [1], greater than 10000 nM in data set [2] and 70 nM in [3].
In the case of `Cc1cc(OCc2cc(-c3ccc(C(F)(F)F)cc3)cc(-c3cccc(C(F)(F)F)c3)c2)ccc1OCC(=O)O`, the EC50 in data set [1] is greater than 10000 nM; in data set [2] it was greater than 10000 nM; in [3] it was 560 nM.
In the case of `Cc1cc(OCc2ccc(-c3ccc(OC(F)(F)F)cc3)c(-c3ccc(OC(F)(F)F)cc3)c2)ccc1OCC(=O)O`, the EC50 in [1], in data set [2] and in data set [3] was greater than 10000 nM each time.
`COc1ccc(-c2ccc(COc3ccc(OCC(=O)O)c(C)c3)cc2-c2ccc(OC)cc2)cc1`: the EC50 in data set [1], in [2] and in data set [3] was greater than 10000 nM in each case.
For `Cc1cc(OCc2cc(-c3ccc(OC(F)(F)F)cc3)nc(-c3ccc(OC(F)(F)F)cc3)n2)ccc1OCC(=O)O`, the EC50 is greater than 10000 nM in [1], greater than 10000 nM in [2] and 40 nM in data set [3]. In addition, the Stability result in the data set listed under Mus musculus, with Liver microsomes [5] and in the data set on Liver microsomes [6] was “Stable” throughout. The compound also showed a bioavailability in data set [7] greater than 50%. For the same compound, the Cmax in [8] was greater than 4 µM. In addition, in data set [9], the half-life was 3 h.
For `O=C(O)COc1ccc(OCc2cc(-c3ccccc3)cc(-c3ccccc3)c2)cc1`, the EC50 in [1] was greater than 10000 nM; in data set [2], 1200 nM; in data set [3] it was 970 nM.
With `COc1ccc(-c2cc(-c3ccc(OC)cc3)nc(COc3ccc(OCC(=O)O)c(C)c3)n2)cc1`, the EC50 in data set [1] was greater than 10000 nM; in data set [2], greater than 10000 nM; in [3] it was 110 nM.
Consider `Cc1cc(OCc2nc(-c3ccc(OC(F)(F)F)cc3)cc(-c3ccc(OC(F)(F)F)cc3)n2)ccc1OCC(=O)O`, for which the EC50 in [1] was greater than 10000 nM; in data set [2], greater than 10000 nM; in data set [3], 90 nM.
`O=C(O)Cc1ccc(OCc2cc(-c3ccc(C(F)(F)F)cc3)cc(-c3ccc(C(F)(F)F)cc3)c2)c(Cl)c1`: the half-maximal effective concentration (EC50) in data set [1] was greater than 10000 nM; in data set [2] it was greater than 10000 nM; in data set [3], 540 nM.
Turning to `COc1ccc(-c2cc(COc3ccc(OCC(=O)O)c(C)c3)nc(-c3ccc(OC)cc3)n2)cc1`, the EC50 in data set [1] was greater than 10000 nM; in data set [2] it was greater than 10000 nM; in [3], 210 nM.
As for `Cc1cc(OCC(=O)O)ccc1OCc1cc(-c2ccc(C(F)(F)F)cc2)cc(-c2ccc(C(F)(F)F)cc2)c1`, the values for the EC50 in data set [1], in [2] and in data set [3] were 3330 nM, greater than 10000 nM and 70 nM, respectively.
The like results for `Cc1cc(OCc2cc(-c3ccc(OC(F)(F)F)cc3)cc(-c3ccc(OC(F)(F)F)cc3)c2)ccc1OCC(=O)O` were, in that order, greater than 10000 nM, greater than 10000 nM and 30 nM.
`Cc1cc(OCc2cc(-c3ccc(C(F)(F)F)cc3)nc(-c3ccc(C(F)(F)F)cc3)n2)ccc1OCC(=O)O`: the EC50 was greater than 10000 nM in data set [1], greater than 10000 nM in [2] and 30 nM in data set [3].
For `Cc1cc(OCc2cc(-c3ccc(C(F)(F)F)cc3)cc(-c3ccc(C(F)(F)F)cc3)c2)ccc1OCC(=O)O`, the results for the EC50 in [1], in data set [2] and in data set [3] were greater than 10000 nM, greater than 10000 nM and 10 nM, respectively. Further, the Stability result in the data set filed under Mus musculus, in the data set with Liver microsomes [5] and with Liver microsomes [6] was “Stable” throughout. Further, the bioavailability in data set [7] is greater than 50%. In [8], the Cmax is greater than 4 µM. This compound gave a half-life in data set [9] of 3 h.

The values above are taken from ChEMBL document CHEMBL1147714, “1,3,5-Trisubstituted aryls as highly selective PPARdelta agonists” (Bioorg Med Chem Lett, 2006).
